Reference: publication PMC2795045 (Chemico-biological interactions, 2010)
Read-outs that look alike come from different tables or passages of the source.

Key:
[1] = system: XLK-WG cells; test: CYP1A6/CYP1A7 mRNA induction in XLK-WG cells by quantitative RT-PCR; type: cell-based, Xenopus laevis
[2] = system: CYP1A; test: CYP1A activity; type: cell-based, Xenopus laevis; settings: Xenopus laevis
[3] = system: XLK-WG cells; test: CYP1A activity; type: cell-based, Xenopus laevis; settings: XLK-WG cells, at the concentration of maximum response
[4] = system: CYP1A1; test: CYP1A1 mRNA induction in Hepa1c1c7 cells by quantitative RT-PCR; type: cell-based, mouse; settings: mouse, EC50 for CYP1A1 mRNA induction, 3 hours exposure, qRT-PCR, ± SE
[5] = system: Hepa1c1c7 cells; test: as above; type: cell-based, mouse; settings: read-out: EC50 for CYP1A1 mRNA induction, 3 hours exposure, qRT-PCR, ± SE
[6] = system: Hepa1c1c7 cells; test: CYP1A activity; type: cell-based, mouse; settings: for maximum EROD activity in Hepa1c1c7 cells relative to XLK-WG cells / maximum EROD activity induced: 3 hour treatment; for maximum EROD activity induced: ± SE
[7] = system: CYP1A6 (Xl.1692) mRNA; test: Affymetrix expression microarray of XLK-WG cells; type: cell-based, Xenopus laevis; settings: Xenopus laevis
[8] = system: CYP1A7 (Xl.1220) mRNA; test: Affymetrix expression microarray of XLK-WG cells; type: cell-based, Xenopus laevis; settings: Xenopus laevis
[9] = system: XLK-WG cells; test: Affymetrix expression microarray of XLK-WG cells; type: cell-based, Xenopus laevis; settings: for Genes altered ≥ 2-fold: Induced / Genes altered ≥ 2-fold: Repressed / Genes altered (p ≤ 0.01): Induced / Genes altered (p ≤ 0.01): Repressed: 3 hours, number of genes; for Genes altered (p ≤ 0.01): Induced / Genes altered (p ≤ 0.01): Repressed: no two-fold cutoff; for fold induction at 0.1 µM: Xenopus laevis, 3 h
[10] = system: CYP1A6 (Xl.1692) mRNA; test: qRT-PCR of selected altered transcripts in XLK-WG cells; type: cell-based, Xenopus laevis; settings: Xenopus laevis
[11] = system: CYP1A7 (Xl.1220) mRNA; test: as above; type: cell-based, Xenopus laevis; settings: Xenopus laevis
[12] = system: XLK-WG cells; test: as above; type: cell-based, Xenopus laevis; settings: XLK-WG cells, relative to vehicle-treated control; for Xl.14954 (similar to voltage-gated potassium channel subunit MiRP4.1) fold induction, qRT-PCR: table row r10; for Xl.14954 fold induction, qRT-PCR: table row r16
[13] = system: CYP1A; test: CYP1A activity; type: cell-based, mouse; settings: mouse
[14] = system: XLK-WG cells; test: Semi-quantitative RT-PCR of AHR pathway transcripts in XLK-WG cells; type: cell-based, Xenopus laevis; settings: 100 nM TCDD, 24 hours
How it was run: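 XLK-WG cells were kept in the dark at 29 °C and 5% CO2 in RPMI-1640 with 20% FBS, then grown to near confluence. They were exposed for 24 h to 100 nM TCDD or DMSO vehicle (0.25% final). Total RNA was column-extracted, and RT-PCR covered CYP1A6, CYP1A7, AHR1α, AHR1β, ARNT1 and ARNT2. Cycling was 95 °C/1 min; 43 cycles of […], 50 °C/30 sec, 72 °C/60 sec; then 72 °C/7 min. A no-RT control was included.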

[15] = read-out: Hypothetical protein MCG81225 (similar to Zn-finger protein 410; Xl.16594) fold induction, Microarray

## O=Cc1c2[nH]c3ccccc3c2cc2[nH]c3ccccc3c12 [FICZ, 6-formylindolo[3,2-b]carbazole]
[1]
  CYP1A6/7 mRNA quantities after 3 hours exposure relative to 24 hours exposure: up to 5 fold
[1]; highest dosage of FICZ
  CYP1A7 mRNA induction after 3 hours relative to after 24 hours: 5 fold
[2]; EC50 of induced CYP1A activity (EROD), XLK-WG cells, 3 hour exposure, ± SE
  EC50: 0.56 ± 0.15 nM
[3]
  rise of induced CYP1A activity with 24 hours versus 3 hour exposure: more than 20 fold
[4]
  EC50: ~0.06 nM
[5]
  EC50: 0.07 ± 0.02 nM
[6]
  maximum EROD activity in Hepa1c1c7 cells relative to XLK-WG cells: ~ 20 fold
[6]; Hepa1c1c7 cells
  EROD EC50 after 24 hours relative to EC50 after 3 hours: ~ 50 fold
  maximum EROD activity induced: 8.83 ± 2.72 pmol • mg protein^−1 • min^−1
[7]
  fold induction at 0.1 µM: 2.1
[8]
  fold induction at 0.1 µM: 16.1
[9]; XLK-WG cells, 100 nM
  number of transcripts with altered expression in excess of TCDD: 105
  Genes altered ≥ 2-fold: Induced: 24
  Genes altered ≥ 2-fold: Repressed: 2
  Genes altered (p ≤ 0.01): Induced: 113
  Genes altered (p ≤ 0.01): Repressed: 35
[9]; [15]
  fold induction at 0.1 µM: 1.3
[9]; read-out: KCNE5.1: voltage-gated potassium channel subunit MiRP4.1 (Xl.16370) fold induction, Microarray
  fold induction at 0.1 µM: 2
[9]; read-out: MGC52735:similar to gap-jct protein alpha-7 (Xl.3337) fold induction, Microarray
  fold induction at 0.1 µM: 5.2
[9]; read-out: MGC85390 (Xl.23887; similar to RAB 40B, RAS oncogene family) fold induction, Microarray
  fold induction at 0.1 µM: 2.1
[9]; read-out: Peripheral Myelin protein 22 (Xl.11939/Xl.14729) fold induction, Microarray
  fold induction at 0.1 µM: 2.2
[9]; read-out: SYNE 1 (Xl. 14119) fold induction, Microarray
  fold induction at 0.1 µM: 6.7
[9]; read-out: Xl.13754 (similar to C219-reactive peptide) fold induction, Microarray
  fold induction at 0.1 µM: 3.1
[9]; read-out: Xl.14584 (similar to gastrula-specific protein kinase) fold induction, Microarray
  fold induction at 0.1 µM: 2.9
[9]; read-out: Xl.14954 (similar to voltage-gated potassium channel subunit MiRP4.1) fold induction, Microarray
  fold induction at 0.1 µM: 3.1
[9]; read-out: Xl.14954 fold induction, Microarray
  fold induction at 0.1 µM: 2.1
[9]; read-out: Xl.25142 fold induction, Microarray
  fold induction at 0.1 µM: 2.1
[9]; read-out: Xl.7783 fold induction, Microarray
  fold induction at 0.1 µM: 5.9
[10]
  fold induction: 455
[11]
  fold induction: 412
[12]
  Hyaluronidase 2 (Xl.6247/Xl.16152) fold induction, qRT-PCR: 2.7 fold
  Hypothetical protein MCG81225 (similar to Zn-finger protein 410; Xl.16594) fold induction, qRT-PCR: 3.5 fold
  KCNE5.1: voltage-gated potassium channel subunit MiRP4.1 (Xl.16370) fold induction, qRT-PCR: 1.6 fold
  MGC52735:similar to gap-jct protein alpha-7 (Xl.3337) fold induction, qRT-PCR: 304 fold
  Peripheral Myelin protein 22 (Xl.11939/Xl.14729) fold induction, qRT-PCR: 1.0 fold
  SYNE 1 (Xl. 14119) fold induction, qRT-PCR: 106 fold
  Xl.13754 (similar to C219-reactive peptide) fold induction, qRT-PCR: 4.6 fold
  Xl.14584 (similar to gastrula-specific protein kinase) fold induction, qRT-PCR: 10.6 fold
  Xl.25142 fold induction, qRT-PCR: 1.8 fold
  Xl.7783 fold induction, qRT-PCR: 4.3 fold
  Xl.14954 (similar to voltage-gated potassium channel subunit MiRP4.1) fold induction, qRT-PCR: 9.5 fold
  Xl.14954 fold induction, qRT-PCR: 1.9 fold

## Clc1cc2c(cc1Cl)Oc1cc(Cl)c(Cl)cc1O2 [TCDD, 2,3,7,8-tetrachlorodibenzo-p-dioxin]
[2]
  EC50 at 3 h: 10.5 ± 3.17 nM
  EC50 at 24 h: ≥ 95 nM
[3]
  rise of induced CYP1A activity with 24 hours versus 3 hour exposure: more than 20 fold
[4]
  EC50 at 3 h: ~0.06 nM
[5]
  EC50: 0.05 ± 0.02 nM
[13]
  EC50 at 3 h: 0.03 ± 0.01 nM
  EC50 at 24 h: 0.01 ± 0.002 nM
[6]
  maximum EROD activity in Hepa1c1c7 cells relative to XLK-WG cells: ~ 40 fold
[6]; Hepa1c1c7 cells
  maximum EROD activity induced: 13.41 ± 4.61 pmol • mg protein^−1 • min^−1
[7]
  fold induction at 3 h, 0.1 µM: 1.7
[8]
  fold induction at 3 h, 0.1 µM: 6.7
[9]; XLK-WG cells, 100 nM
  Genes altered ≥ 2-fold: Induced: 3
  Genes altered ≥ 2-fold: Repressed: 1
  Genes altered (p ≤ 0.01): Induced: 31
  Genes altered (p ≤ 0.01): Repressed: 12
[9]; [15]
  fold induction at 0.1 µM: 1.3
[10]
  fold induction at 3 h, 100 nM: 427
[11]
  fold induction at 3 h, 100 nM: 320
[12]
  Hyaluronidase 2 (Xl.6247/Xl.16152) fold induction, qRT-PCR: 1.6 fold
  Hypothetical protein MCG81225 (similar to Zn-finger protein 410; Xl.16594) fold induction, qRT-PCR: 3.2 fold
  KCNE5.1: voltage-gated potassium channel subunit MiRP4.1 (Xl.16370) fold induction, qRT-PCR: 2.0 fold
  MGC52735:similar to gap-jct protein alpha-7 (Xl.3337) fold induction, qRT-PCR: 69.1 fold
  MGC85390 (Xl.23887; similar to RAB 40B, RAS oncogene family) fold induction, qRT-PCR: 2.0 fold
  Peripheral Myelin protein 22 (Xl.11939/Xl.14729) fold induction, qRT-PCR: 1.1 fold
  SYNE 1 (Xl. 14119) fold induction, qRT-PCR: 8.4 fold
  Xl.13754 (similar to C219-reactive peptide) fold induction, qRT-PCR: 2.2 fold
  Xl.14584 (similar to gastrula-specific protein kinase) fold induction, qRT-PCR: 10.1 fold
  Xl.25142 fold induction, qRT-PCR: 0.9 fold
  Xl.7783 fold induction, qRT-PCR: 2.0 fold
  Xl.14954 (similar to voltage-gated potassium channel subunit MiRP4.1) fold induction, qRT-PCR: 6.6 fold
  Xl.14954 fold induction, qRT-PCR: 3.0 fold
[14]
  CYP1A6 and CYP1A7 mRNA expression, semi-quantitative RT-PCR: up regulation of CYP1A6 and CYP1A7 mRNAs
